In PMC7161550 (British Journal of Pharmacology, 2020):
“And” between values parts separate entries of the source, which are not always exact repeats. Equal entries are not always repeated.

Key:
human MATE2-K = human MATE2-K (Homo sapiens, UniProt Q86VL8); test: Transporter inhibition, probe substrate accumulation; format: in vitro ADME
How it was run: (§1)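 Inhibition of probe substrate accumulation in transfected cells: CHO‑K1 for OAT1 and OCT1; HEK293 for OAT3, OATP1B1 and OATP1B3; MDCKII for OCT2, MATE1 and MATE2‑K. Each transporter's activity was confirmed with a positive control substrate or inhibitor.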

human OATP1B3 = human OATP1B3 (Homo sapiens, UniProt Q9NPD5); test: as above; format: in vitro ADME; conditions: 0.033–33.3 μM
How it was run: as §1

CYP2A6 = CYP2A6 (Homo sapiens, UniProt P11509); test: CYP inhibition, pooled human liver microsomes; format: in vitro ADME; conditions: 0.33–99.2 μM, co‐ and pre‐incubation
How it was run: (§2)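 The rate of metabolite formation was measured; testosterone was one CYP3A4 substrate. Controls: solvent vehicle, enzyme-selective inhibitors, mechanism-based inhibitors. Analysis by HPLC with online radio-detection or LC/MS/MS.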

OCT1 = OCT1 (Homo sapiens, UniProt O15245); test: Transporter inhibition, probe substrate accumulation; format: in vitro ADME; conditions: CHO-K1 cells stably transfected with OCT1
How it was run: as §1

CYP2E1 = CYP2E1 (Homo sapiens, UniProt P05181); test: CYP inhibition, pooled human liver microsomes; format: in vitro ADME; conditions: 0.33–99.2 μM, co‐ and pre‐incubation
How it was run: as §2

human OAT1 = human OAT1 (Homo sapiens, UniProt Q4U2R8); test: Transporter inhibition, probe substrate accumulation; format: in vitro ADME; conditions: 0.033–33.3 μM
How it was run: as §1

MATE1 = MATE1 (Homo sapiens, UniProt Q96FL8); test: as above; format: in vitro ADME; conditions: MDCKII cells stably transfected with MATE1
How it was run: as §1

CYP2B6 = CYP2B6 (Homo sapiens, UniProt P20813); test: CYP inhibition, pooled human liver microsomes; format: in vitro ADME; conditions: 0.33–99.2 μM, co‐ and pre‐incubation
How it was run: as §2

[1] = format: in vivo; conditions: rat, 10 mg·kg^−1 p.o.
BCRP = molecular target: T1, BCRP (Homo sapiens, UniProt Q9UNQ0); test: Bidirectional permeability in MDCKII‐BCRP monolayers; format: in vitro ADME
T1 sequence (Q9UNQ0 1-655): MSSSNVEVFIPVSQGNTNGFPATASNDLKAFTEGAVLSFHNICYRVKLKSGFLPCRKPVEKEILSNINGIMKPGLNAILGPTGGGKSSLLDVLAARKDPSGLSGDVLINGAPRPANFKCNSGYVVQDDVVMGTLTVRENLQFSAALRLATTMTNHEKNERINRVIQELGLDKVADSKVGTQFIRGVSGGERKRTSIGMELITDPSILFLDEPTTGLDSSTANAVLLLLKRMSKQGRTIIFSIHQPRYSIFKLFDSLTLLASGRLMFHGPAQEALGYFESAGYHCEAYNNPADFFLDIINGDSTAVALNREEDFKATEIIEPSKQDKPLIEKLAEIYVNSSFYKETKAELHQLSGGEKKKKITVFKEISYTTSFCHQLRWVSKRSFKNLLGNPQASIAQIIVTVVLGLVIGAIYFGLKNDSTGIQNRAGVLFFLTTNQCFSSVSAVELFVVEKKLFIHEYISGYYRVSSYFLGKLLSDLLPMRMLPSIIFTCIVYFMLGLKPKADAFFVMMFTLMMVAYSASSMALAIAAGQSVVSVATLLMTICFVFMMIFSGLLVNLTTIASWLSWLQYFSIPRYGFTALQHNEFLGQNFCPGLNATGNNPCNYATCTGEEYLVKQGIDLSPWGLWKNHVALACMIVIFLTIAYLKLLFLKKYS
How it was run: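 Test compound (10 μM) permeability was measured in A–B and B–A directions across MDCKII‑BCRP and parental MDCKII monolayers. 3H‑prazosin (1 μM) served as positive control, with a BCRP inhibitor at 1 μM. Net efflux ratio = ER(BCRP) − ER(MDCKII).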

[2] = system: human solute carrier (SLC) transporters; test: Accumulation of BIA 10‐2474 in transporter‐expressing and control cells; format: in vitro ADME; conditions: transporter‐expressing vs control cell, all conditions tested
How it was run: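 Test compound accumulation was compared between transporter-expressing and control cells, expressed as transporter-specific fold accumulation. Transfected lines: CHO‑K1 (OAT1, OCT1), HEK293 (OAT3, OATP1B1, OATP1B3), MDCKII (OCT2, MATE1, MATE2‑K). Transporter activity was confirmed with positive control substrate or inhibitor.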

SHRSP = test: Stroke‐prone spontaneously hypertensive rats; format: in vivo, rat; conditions: 30 mg·kg^−1 p.o. daily
How it was run: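 SHRSP rats on stroke-prone diet with high-salt intake, n = 30 per group, received daily oral 0.2% HPMC vehicle or test compound at 30 mg·kg−1 in 0.2% HPMC (4 ml·kg−1). Normal-diet, tap-water controls (n = 10) received vehicle. Dosing continued until about half of either treated group had died; surviving rats' brains were examined histologically.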

OCT2 = OCT2 (Homo sapiens, UniProt O15244); test: Transporter inhibition, probe substrate accumulation; format: in vitro ADME; conditions: MDCKII cells stably transfected with OCT2
How it was run: as §1

OAT3 = OAT3 (Homo sapiens, UniProt Q8TCC7); test: as above; format: in vitro ADME; conditions: HEK293 cells stably transfected with OAT3
How it was run: as §1

human OATP1B1 = human OATP1B1 (Homo sapiens, UniProt Q9Y6L6); test: as above; format: in vitro ADME; conditions: 0.033–33.3 μM
How it was run: as §1

CYP3A4 = CYP3A4 (Homo sapiens, UniProt P08684); test: CYP inhibition, pooled human liver microsomes; format: in vitro ADME
How it was run: as §2

MDR1 = MDR1 (Homo sapiens, UniProt P08183); test: Bidirectional permeability in MDCKII‐MDR1 monolayers; format: in vitro ADME
How it was run: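 Bidirectional (A–B, B–A) permeability of test compound at 10 μM across MDCKII‑MDR1 and parental monolayers. A positive control substrate (5 μM) was included; PSC833 (10 μM) and a second inhibitor (100 μM) served as MDR1 inhibitors. Net efflux ratio = ER(MDR1) − ER(MDCKII).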

CYP2C19 = CYP2C19 (Homo sapiens, UniProt P33261); test: CYP inhibition, pooled human liver microsomes; format: in vitro ADME; conditions: 0.33–99.2 μM, co‐ and pre‐incubation
How it was run: as §2

Sequence of human MATE2-K (Q86VL8 1-566 isoform Q86VL8-3): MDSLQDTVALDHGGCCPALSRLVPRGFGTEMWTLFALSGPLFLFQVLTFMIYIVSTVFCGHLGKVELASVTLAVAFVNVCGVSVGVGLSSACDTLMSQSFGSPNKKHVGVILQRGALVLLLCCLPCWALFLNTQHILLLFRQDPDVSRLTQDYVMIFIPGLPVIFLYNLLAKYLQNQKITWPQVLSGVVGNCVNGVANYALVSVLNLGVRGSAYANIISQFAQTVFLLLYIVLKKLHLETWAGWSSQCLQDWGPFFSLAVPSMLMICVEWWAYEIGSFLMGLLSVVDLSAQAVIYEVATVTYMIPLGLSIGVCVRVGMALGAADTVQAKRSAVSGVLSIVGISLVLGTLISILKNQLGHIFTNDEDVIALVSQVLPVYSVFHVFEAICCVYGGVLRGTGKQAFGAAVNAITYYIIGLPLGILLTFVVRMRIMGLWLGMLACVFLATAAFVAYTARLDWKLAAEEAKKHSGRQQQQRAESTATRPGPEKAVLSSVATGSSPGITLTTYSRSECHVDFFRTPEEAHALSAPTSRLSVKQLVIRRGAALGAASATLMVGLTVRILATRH
Sequence of CYP3A4 (P08684 whole entry): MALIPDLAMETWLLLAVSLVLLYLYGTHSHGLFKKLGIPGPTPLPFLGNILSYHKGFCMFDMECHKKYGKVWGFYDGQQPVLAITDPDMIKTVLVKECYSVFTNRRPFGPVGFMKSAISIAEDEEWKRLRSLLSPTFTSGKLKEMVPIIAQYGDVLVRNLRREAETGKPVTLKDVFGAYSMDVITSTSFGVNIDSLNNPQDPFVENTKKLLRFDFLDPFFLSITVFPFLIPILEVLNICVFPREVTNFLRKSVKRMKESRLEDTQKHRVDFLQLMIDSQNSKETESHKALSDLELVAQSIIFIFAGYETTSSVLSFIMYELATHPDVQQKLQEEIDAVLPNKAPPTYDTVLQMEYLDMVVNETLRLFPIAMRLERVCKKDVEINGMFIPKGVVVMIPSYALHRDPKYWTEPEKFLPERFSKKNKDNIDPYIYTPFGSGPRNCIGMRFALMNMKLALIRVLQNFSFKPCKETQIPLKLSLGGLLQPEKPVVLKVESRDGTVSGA
Sequence of MDR1 (P08183 whole entry): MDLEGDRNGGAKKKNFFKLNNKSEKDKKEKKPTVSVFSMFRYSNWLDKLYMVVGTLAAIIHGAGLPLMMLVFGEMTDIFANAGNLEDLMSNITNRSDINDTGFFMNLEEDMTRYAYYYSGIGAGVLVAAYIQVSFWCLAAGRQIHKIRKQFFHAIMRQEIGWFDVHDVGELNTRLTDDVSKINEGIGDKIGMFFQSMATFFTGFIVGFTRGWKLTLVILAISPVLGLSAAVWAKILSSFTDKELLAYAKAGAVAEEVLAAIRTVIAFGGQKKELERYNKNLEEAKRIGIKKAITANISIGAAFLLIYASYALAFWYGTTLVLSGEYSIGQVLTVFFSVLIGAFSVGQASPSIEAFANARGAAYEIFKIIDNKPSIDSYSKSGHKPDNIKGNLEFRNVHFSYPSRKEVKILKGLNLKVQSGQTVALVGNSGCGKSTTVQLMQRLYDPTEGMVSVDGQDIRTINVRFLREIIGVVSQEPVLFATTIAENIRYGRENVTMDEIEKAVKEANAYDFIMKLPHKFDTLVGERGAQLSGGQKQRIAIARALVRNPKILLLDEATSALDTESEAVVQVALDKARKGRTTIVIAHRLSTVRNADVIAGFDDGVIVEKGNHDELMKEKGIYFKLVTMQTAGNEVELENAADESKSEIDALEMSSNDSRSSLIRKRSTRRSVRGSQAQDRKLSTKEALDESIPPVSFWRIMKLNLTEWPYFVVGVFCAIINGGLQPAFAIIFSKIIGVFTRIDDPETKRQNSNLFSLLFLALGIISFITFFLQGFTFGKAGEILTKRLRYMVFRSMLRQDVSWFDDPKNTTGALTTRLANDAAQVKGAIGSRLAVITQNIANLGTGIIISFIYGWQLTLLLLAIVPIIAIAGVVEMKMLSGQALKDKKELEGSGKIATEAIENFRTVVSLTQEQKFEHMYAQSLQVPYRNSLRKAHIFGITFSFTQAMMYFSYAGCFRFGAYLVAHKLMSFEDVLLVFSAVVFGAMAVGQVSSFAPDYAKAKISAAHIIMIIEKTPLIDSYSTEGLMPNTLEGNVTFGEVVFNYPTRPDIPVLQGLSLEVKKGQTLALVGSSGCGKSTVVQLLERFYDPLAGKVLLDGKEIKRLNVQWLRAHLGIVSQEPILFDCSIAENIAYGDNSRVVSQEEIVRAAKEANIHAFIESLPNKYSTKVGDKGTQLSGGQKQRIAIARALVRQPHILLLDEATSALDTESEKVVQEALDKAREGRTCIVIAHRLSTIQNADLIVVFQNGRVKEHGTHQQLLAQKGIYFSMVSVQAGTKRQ
Sequence of CYP2B6 (P20813 whole entry): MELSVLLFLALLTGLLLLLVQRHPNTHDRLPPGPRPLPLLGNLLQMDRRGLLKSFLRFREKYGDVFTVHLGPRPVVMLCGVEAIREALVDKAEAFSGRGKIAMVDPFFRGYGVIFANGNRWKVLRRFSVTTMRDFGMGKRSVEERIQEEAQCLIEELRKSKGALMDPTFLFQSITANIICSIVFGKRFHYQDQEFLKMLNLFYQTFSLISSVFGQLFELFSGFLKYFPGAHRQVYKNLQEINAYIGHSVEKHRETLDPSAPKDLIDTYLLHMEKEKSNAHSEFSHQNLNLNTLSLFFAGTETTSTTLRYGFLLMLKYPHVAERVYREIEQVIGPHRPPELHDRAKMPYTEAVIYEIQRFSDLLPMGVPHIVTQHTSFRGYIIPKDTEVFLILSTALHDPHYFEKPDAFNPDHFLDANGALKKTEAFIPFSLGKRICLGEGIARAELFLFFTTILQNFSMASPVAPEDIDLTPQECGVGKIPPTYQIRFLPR
Sequence of OAT3 (Q8TCC7 whole entry): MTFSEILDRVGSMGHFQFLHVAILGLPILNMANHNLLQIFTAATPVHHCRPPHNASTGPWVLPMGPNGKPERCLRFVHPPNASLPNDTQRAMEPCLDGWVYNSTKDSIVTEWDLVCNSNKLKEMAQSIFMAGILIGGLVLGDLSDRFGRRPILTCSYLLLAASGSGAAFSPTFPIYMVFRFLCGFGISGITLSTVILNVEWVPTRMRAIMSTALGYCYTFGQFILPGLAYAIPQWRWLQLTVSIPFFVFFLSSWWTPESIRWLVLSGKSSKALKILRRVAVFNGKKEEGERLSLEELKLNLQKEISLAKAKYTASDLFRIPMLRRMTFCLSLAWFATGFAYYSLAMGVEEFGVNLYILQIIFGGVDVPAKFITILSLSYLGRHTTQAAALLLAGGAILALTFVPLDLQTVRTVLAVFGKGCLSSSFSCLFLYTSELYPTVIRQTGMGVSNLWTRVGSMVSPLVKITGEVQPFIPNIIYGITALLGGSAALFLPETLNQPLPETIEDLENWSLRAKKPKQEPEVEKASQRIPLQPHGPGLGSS
Sequence of MATE1 (Q96FL8 whole entry): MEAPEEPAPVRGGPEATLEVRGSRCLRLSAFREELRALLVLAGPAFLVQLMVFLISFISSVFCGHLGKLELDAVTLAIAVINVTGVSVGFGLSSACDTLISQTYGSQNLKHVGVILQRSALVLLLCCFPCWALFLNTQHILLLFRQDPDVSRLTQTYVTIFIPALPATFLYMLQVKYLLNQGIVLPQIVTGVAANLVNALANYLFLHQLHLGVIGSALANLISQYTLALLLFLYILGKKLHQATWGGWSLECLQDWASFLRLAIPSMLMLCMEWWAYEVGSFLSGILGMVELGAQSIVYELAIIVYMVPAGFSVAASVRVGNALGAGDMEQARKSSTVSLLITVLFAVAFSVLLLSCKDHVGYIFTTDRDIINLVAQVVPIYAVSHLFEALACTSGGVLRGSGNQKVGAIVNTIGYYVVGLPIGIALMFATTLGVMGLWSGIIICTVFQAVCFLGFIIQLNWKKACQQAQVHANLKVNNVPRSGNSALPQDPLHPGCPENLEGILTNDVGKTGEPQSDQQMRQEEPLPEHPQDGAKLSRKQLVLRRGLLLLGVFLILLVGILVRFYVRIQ
Sequence of CYP2E1 (P05181 whole entry): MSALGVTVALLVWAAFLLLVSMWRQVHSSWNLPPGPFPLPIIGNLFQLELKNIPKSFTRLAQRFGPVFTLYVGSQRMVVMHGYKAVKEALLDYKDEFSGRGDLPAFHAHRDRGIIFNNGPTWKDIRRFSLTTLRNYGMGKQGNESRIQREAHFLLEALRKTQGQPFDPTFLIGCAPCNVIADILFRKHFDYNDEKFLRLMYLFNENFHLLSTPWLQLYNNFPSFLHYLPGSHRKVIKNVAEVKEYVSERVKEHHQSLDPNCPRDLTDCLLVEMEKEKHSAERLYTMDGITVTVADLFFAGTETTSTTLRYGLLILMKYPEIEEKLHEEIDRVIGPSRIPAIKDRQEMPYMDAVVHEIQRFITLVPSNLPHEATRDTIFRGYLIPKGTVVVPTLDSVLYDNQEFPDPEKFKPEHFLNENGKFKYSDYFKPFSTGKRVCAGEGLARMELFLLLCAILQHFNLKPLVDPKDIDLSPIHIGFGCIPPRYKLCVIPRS
Sequence of CYP2A6 (P11509 whole entry): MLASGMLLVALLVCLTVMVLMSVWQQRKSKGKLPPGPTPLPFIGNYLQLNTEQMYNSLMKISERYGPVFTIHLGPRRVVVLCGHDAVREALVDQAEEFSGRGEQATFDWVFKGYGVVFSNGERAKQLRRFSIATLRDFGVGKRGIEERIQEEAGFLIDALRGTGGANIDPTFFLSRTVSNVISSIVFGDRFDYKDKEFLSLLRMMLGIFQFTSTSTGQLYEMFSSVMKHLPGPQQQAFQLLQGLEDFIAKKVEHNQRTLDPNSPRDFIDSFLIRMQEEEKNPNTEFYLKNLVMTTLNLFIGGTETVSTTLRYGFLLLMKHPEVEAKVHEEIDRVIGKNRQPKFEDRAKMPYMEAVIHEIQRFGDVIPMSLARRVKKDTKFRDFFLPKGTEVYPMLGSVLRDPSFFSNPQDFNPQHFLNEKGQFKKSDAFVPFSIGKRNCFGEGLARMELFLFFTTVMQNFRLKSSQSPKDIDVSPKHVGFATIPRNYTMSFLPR

CN(C(=O)n1cnc(-c2ccc[n+]([O-])c2)c1)C1CCCCC1 [BIA 10‐2474, 3‐(1‐(cyclohexyl (methyl)carbamoyl)‐1H‐imidazol‐4‐yl)pyridine 1‐oxide]
maximum inhibition, MATE2‐K (human MATE2-K): 59%
IC50 (human MATE2-K; IC50, MATE2‐K‐mediated probe substrate accumulation): 3.43 µM and 3.4 µM
effect on OATP1B3‐mediated probe substrate accumulation (human OATP1B3): did not influence
inhibitory effect on CYP2A6 (CYP2A6): did not exhibit any inhibitory effects
inhibition at 10 μg·ml^−1 (OCT1): 26%
inhibitory effect on CYP2E1 (CYP2E1): did not exhibit any inhibitory effects
effect on OAT1‐mediated probe substrate accumulation (human OAT1): did not influence
inhibition at 10 μg·ml^−1 (MATE1): 24%
inhibitory effect on CYP2B6 (CYP2B6): did not exhibit any inhibitory effects
level in all brain sections ([1]; 24 hr after acute and 24, 48 and 72 hr after chronic administration): < 50 ng·g^−1 of tissue
brain levels, acute versus repeated oral administration ([1]; any brain region and time point): no significant differences
efflux ratio (BCRP; highest observed net efflux ratio (ERBCRP‐ERMDCKII), 10 and 1 μM): 5.7
efflux ratio (BCRP; net ER, MDCKII‐BCRP, without inhibitor): 4.95
efflux ratio (BCRP; with Ko143 1 μM, net ER, MDCKII‐BCRP, with 1 μM of Ko143): 0.03
transporter specific fold accumulations [2]: < 2
effect on mortality rate compared with vehicle (SHRSP; log‐rank test P = .1882): no effect
surviving rats with haemorrhage in the hippocampus and dorsal cortex (SHRSP; vehicle three of the 14): Three of the 17
inhibition at 10 μg·ml^−1 (OCT2): 25%
inhibition (OAT3): 34%
effect on OATP1B1‐mediated probe substrate accumulation (human OATP1B1): did not influence
inhibitory effect on CYP3A4 [midazolam] (CYP3A4; 0.33–99.2 μM, co‐ and pre‐incubation): did not exhibit any inhibitory effects
inhibition of CYP3A4 (testosterone as substrate) (CYP3A4; co‐incubation): minor inhibition
inhibition of CYP3A4 (testosterone as substrate) (CYP3A4; pre‐incubation with BIA 10‐2474): no effect
efflux ratio (MDR1; MDCK-MDR1, highest observed net efflux ratio (ERMDR1‐ERMDCKII)): 2.24
efflux ratio at 10 μM (MDR1; MDCK-MDR1, net ER, MDCKII‐MDR1, without inhibitor): 1.45
inhibitory effect on CYP2C19 (CYP2C19): did not exhibit any inhibitory effects
